Measurements from different studies.
Compare with care: the assays were run in different laboratories.
RPS6KA2 N-terminal kinase domain: Ribosomal protein S6 kinase alpha-2, N-terminal kinase domain (RPS6KA2, Homo sapiens, UniProt Q15349)
RPS6KA2: Ribosomal protein S6 kinase alpha-2 (RPS6KA2, Homo sapiens, UniProt Q15349)
RPS6KA2 C-terminal kinase domain: Ribosomal protein S6 kinase alpha-2, C-terminal kinase domain (RPS6KA2, Homo sapiens, UniProt Q15349)

Structure (SMILES)	target	observed	mode	technique	tested at	measurement	result
Nc1ncnc2occ(-c3ccc(NC(=O)Nc4cc(C(F)(F)F)ccc4F)cc3)c12	RPS6KA2 N-terminal kinase domain	cell-free assay	inhibitor	–	20 µM	remaining signal	0.6%
CCOc1cc(-c2nncn2C)ccc1Nc1ncc2cc(C)nc(NCC(C)(C)C)c2n1	RPS6KA2	enzyme activity	inhibitor	FRET	1 µM	inhibition	< 15%
CN(c1nccc(-c2cnn3ncccc23)n1)C1CC1	RPS6KA2 N-terminal kinase domain	binding	–	competition with immobilised ligand	1 µM	remaining binding	99%
CNC(=O)c1ccc(Nc2ncc(C(F)(F)F)c(NCc3nccnc3N(C)S(C)(=O)=O)n2)cc1	RPS6KA2 C-terminal kinase domain	cell-free assay	–	competition with immobilised ligand	0.1 µM	remaining binding	61%
CN(C)c1ncc(F)c(-c2cnn3ncccc23)n1	RPS6KA2 N-terminal kinase domain	binding	–	competition with immobilised ligand	1 µM	remaining binding	100%
CCCCN(CCCC)C(=O)CN1C[C@@H](c2cc(OC)c3c(c2)OCO3)[C@H](C(=O)O)[C@H]1CC(C)(C)CCC	RPS6KA2 C-terminal kinase domain	cell-free assay	–	competition with immobilised ligand	1 µM	remaining binding	90.2%
CN(C)c1nccc(-c2cnn3ncccc23)n1	RPS6KA2 C-terminal kinase domain	binding	–	competition with immobilised ligand	1 µM	remaining binding	100%
CNC(=O)Nc1ccc2c(c1)[C@@]1(CC2)OC(=O)N(CC(=O)N(Cc2ccc(F)cc2)[C@@H](C)C(F)(F)F)C1=O	RPS6KA2 C-terminal kinase domain	cell-free assay	–	competition with immobilised ligand	1 µM	remaining binding	100%
Cc1cnc(NC2CCOCC2)nc1-n1cnc(C(=O)NC(CN)c2cc(F)cc(Cl)c2)c1 (stereo not drawn)	RPS6KA2	enzyme activity	inhibitor	radiometric	1 µM	remaining activity	12%
CC(C)(C)c1nc2c(s1)c1nc(N)ncc1c1ccc(NS(=O)(=O)c3c(F)cccc3F)c(F)c12	RPS6KA2	enzyme activity	inhibitor	radiometric	1 µM	remaining activity	84%
Cc1ccc(NC(=O)c2ccc(C)c(C(F)(F)F)c2)cc1C#Cc1nn(C2CCC(O)CC2)c2ncnc(N)c12 (stereo not drawn)	RPS6KA2	cell-free assay	–	–	10 µM	remaining signal	38%
CNCc1ccc(-c2cc(-c3nc(-c4ccc(S(=O)(=O)C(C)C)cc4)cnc3N)on2)cc1	RPS6KA2	enzyme activity	inhibitor	–	0.4 µM	inhibition	17%
FC(F)(F)c1ccc2c(c1)nc(-c1cccnc1)n2C1CC1	RPS6KA2 N-terminal kinase domain	cell-free assay	–	competition with immobilised ligand	1 µM	remaining binding	100%
Cc1ccc(Nc2nccc(N(C)c3ccc4c(C)n(C)nc4c3)n2)cc1S(N)(=O)=O	RPS6KA2	enzyme activity	inhibitor	–	10 µM	inhibition	64%
CN(C)C(=O)Cn1cc(-c2nc([C@@](C)(c3ccc(-c4cnc(N)nc4)cc3)C3CC3)no2)cn1	RPS6KA2 N-terminal kinase domain	cell-free assay	–	competition with immobilised ligand	1 µM	remaining binding	85%
Cc1cnn2ncc(-c3ccnc(N(C)C)n3)c2c1	RPS6KA2 N-terminal kinase domain	binding	–	competition with immobilised ligand	1 µM	remaining binding	85%
CCCS(=O)(=O)Nc1ccc(F)c(C(=O)c2c[nH]c3ncc(-c4ccc(Cl)cc4)cc23)c1F	RPS6KA2	enzyme activity	inhibitor	–	1 µM	inhibition	< 10%
O=C(NC[C@@H]1[C@H]2CN(C(=O)OCc3cc(C(F)(F)F)cc(C(F)(F)F)c3)C[C@@H]12)c1ccc2[nH]nnc2c1	RPS6KA2 C-terminal kinase domain	cell-free assay	–	competition with immobilised ligand	1 µM	remaining binding	84%
Cc1ccc(C(=O)NCc2ccsc2)cc1C#Cc1cn(C(C)C)c2ncnc(N)c12	RPS6KA2	enzyme activity	inhibitor	–	1 µM	activity vs control	85%
C[C@@H]1CCN(c2nccc(-c3cnn4ncccc34)n2)C1	RPS6KA2 C-terminal kinase domain	binding	–	competition with immobilised ligand	1 µM	remaining binding	45%
COc1cc2ncnc(Nc3ccc(Oc4ccccc4)c(C)c3C)c2cc1OC	RPS6KA2	enzyme activity	inhibitor	–	1 µM	inhibition	2%
Cc1ccc(C(=O)Nc2ccc(CN3CCN(C)CC3)c(C(F)(F)F)c2)cc1C#Cc1cnc2cccnn12	RPS6KA2	enzyme activity	inhibitor	–	23.5 nM	activity vs control	98%
C[C@@H]1CN(c2cc(-c3n[nH]c4ccc(OC5(C)CC5)cc34)ncn2)C[C@H](C)O1	RPS6KA2 C-terminal kinase domain	cell-free assay	–	competition with immobilised ligand	0.1 µM	remaining binding	100%
N[C@H]1CCN(c2nccc(-c3cnn4ncccc34)n2)C1	RPS6KA2 N-terminal kinase domain	binding	–	competition with immobilised ligand	1 µM	remaining binding	85%
